Compound activity: PubChem, SRMLSC
The entries come from a sample that favours hits as a whole.
PostGolgi ctrl – yeast control strain growth, post-Golgi counter-screen; efflux-deficient yeast background strain, growth absorbance A615, 16 h; inhibition, % at 10 µM; 98,000 compounds, 5% hits; AID 738
BB579 growth dn – reduces growth of yeast BB579 in restrictive medium; S. cerevisiae BB579 growth, OD615, 48 h; inhibition, % at 10 µM; 140,000 compounds, 0.51% hits;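 active means inhibition above a set limit, 3 SD over the mean compound inhibition, cut at about 44% in these data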
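Test system: DeaD yeast strain BB579 / Buffer or medium: restrictive glucose-based CSMM-D medium / Doses: single 10 µM dose / Schedule: 4 h cell preincubation, 48 h compound exposure, 30 °C humidified / Technique: culture absorbance at 615 nm / Controls: amphotericin B positive control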
PostGolgi yeast – growth inhibition of a yeast mutant, post-Golgi transport screen | AID 739 | 98,000 compounds, 0.9% hits | post-Golgi transport phenotypic cell assay | inhibition, % at 10 µM;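 further: yeast cells grown in 1536-well plates; yeast grown about 18 h at 30C before absorbance read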
Yeast lifespan up – extends the lifespan of yeast; S. cerevisiae growth with nicotinamide, OD615; deaD strain in restrictive glucose medium; 130,000 compounds, 0.68% hits; inhibition of the nicotinamide effect, % at 10 µM;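 active means inhibition above a set limit, placed 3 SD over the median of all compounds, cut at about 26% in these data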;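 further: 0% = nicotinamide-treated wells and 100% = cells grown without nicotinamide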
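Buffer or medium: CSMM-D glucose medium, restrictive; test system: modified budding yeast, DeaD strain; compound: single dose 10 µM compound, 0.25% DMSO; schedule: culture preincubation 4 h, compound exposure 48 h, both 30 °C; detection: optical density (absorbance) at 615 nm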
Starred values were filed as active, the others as inactive. Unless noted, no stated cut-off is given here; in the data, active means inhibition above about 30%; inactive means the rest.

How did CCCCCOC(=O)CSc1nc2c(c(=O)[nH]c(=O)n2C)n1CCc1ccccc1 do in these assays?
PostGolgi ctrl: 0; BB579 growth dn: -27; PostGolgi yeast: 0; Yeast lifespan up: 92*

How did O=C(NCCCN1CCC(Cc2ccccc2)CC1)C1CC(=O)N(C2CCCCCC2)C1 (centres undefined) do in these assays?
PostGolgi ctrl: 2; BB579 growth dn: -17; PostGolgi yeast: 4; Yeast lifespan up: 1

What do the screens show for `O=C(N/N=C/c1cccs1)c1cc(-c2ccc3ccccc3c2)n[nH]1`?
PostGolgi ctrl: 59*; BB579 growth dn: -2; PostGolgi yeast: -3; Yeast lifespan up: -7

How did CCOC(=O)N1CCN(C(=S)Nc2ccc(C)cc2)CC1 do in these assays?
BB579 growth dn: -28; Yeast lifespan up: -2

What do the screens show for `CC1CCC2C(C1)c1sc(=O)[nH]c1SC2(C)C` (centres undefined)?
PostGolgi ctrl: 66*; BB579 growth dn: -45; PostGolgi yeast: 5; Yeast lifespan up: 0

How did CN(C)c1ccc(/C=N/NC(=O)CN2CCN(c3ccc(F)cc3)CC2)cc1 do in these assays?
BB579 growth dn: -32; Yeast lifespan up: 5

Results for CCC(C)[C@H](NC(=O)NCc1cccc(OC)c1)C(=O)O (some centres undefined) ?
PostGolgi ctrl: -1; BB579 growth dn: -54; PostGolgi yeast: -13; Yeast lifespan up: -4

What do the screens show for `COC(=O)c1ccc2c(c1O)C(=O)c1ccccc1C2=O`?
PostGolgi ctrl: 83*; BB579 growth dn: 67*; PostGolgi yeast: 105*; Yeast lifespan up: -11

How did Cn1c2ccccc2c2ncn(CCC3=CCCCC3)c(=O)c21 do in these assays?
PostGolgi ctrl: 34*; BB579 growth dn: -64; PostGolgi yeast: -4; Yeast lifespan up: -14

Results for CCN(CC)c1ccc(-c2nnc(SCC(=O)Nc3ccccc3C#N)n2-c2ccccc2)cc1 ?
PostGolgi ctrl: 7; BB579 growth dn: -6; PostGolgi yeast: -5; Yeast lifespan up: -20

Results for O=C(c1ccco1)N1CCN(CC(O)COc2ccc3oc4ccccc4c3c2)CC1 (centres undefined) ?
PostGolgi ctrl: 28; BB579 growth dn: -46; PostGolgi yeast: 5; Yeast lifespan up: -6

Results for O=C(Nc1ccc(Nc2ccccc2)cc1)c1ccc(Br)o1 ?
PostGolgi ctrl: 17; BB579 growth dn: 0; PostGolgi yeast: -2; Yeast lifespan up: -10

Results for CCOC(=O)C1CCN(c2ncnc3c2oc2ccc(Cl)cc23)CC1 ?
PostGolgi ctrl: 33*; BB579 growth dn: 14; PostGolgi yeast: 5; Yeast lifespan up: -8

How did C/C(=N\Nc1nc(-c2cc(C)ccc2C)cs1)c1cc2c(ccc3ccccc32)oc1=O do in these assays?
BB579 growth dn: -70; Yeast lifespan up: 5

What do the screens show for `CCOC(=O)c1cc(CC)sc1NC(=O)CC1Sc2ccc(C(F)(F)F)cc2NC1=O` (centres undefined)?
BB579 growth dn: -37; Yeast lifespan up: 7

What do the screens show for `O=C(CSc1nnc(Cn2c(=O)sc3ccccc32)n1-c1ccccc1)Nc1nccs1`?
PostGolgi ctrl: 13; BB579 growth dn: -18; PostGolgi yeast: 15; Yeast lifespan up: -4

How did O=[N+]([O-])c1cc(Br)c(O)c(/C=N/Nc2nnnn2-c2cccc3ccccc23)c1 do in these assays?
PostGolgi ctrl: 9; BB579 growth dn: 15; PostGolgi yeast: -4; Yeast lifespan up: -13

How did CC(=C/c1ccccc1)/C=N/n1c(-c2ccco2)n[nH]c1=S do in these assays?
PostGolgi ctrl: 33*; BB579 growth dn: -30; PostGolgi yeast: 9; Yeast lifespan up: -20

What do the screens show for `O=C(NCc1ccco1)c1ccc(COc2cc(Cl)ccc2Cl)cc1`?
BB579 growth dn: -22; Yeast lifespan up: -4

How did COc1cccc(C(=O)Nc2nc(-c3ccccc3)c(-c3ccccc3)o2)c1 do in these assays?
BB579 growth dn: -16; Yeast lifespan up: -5

Results for COC(=O)C1=C(N)OC2=C(C(=O)CC(C)(C)C2)C1c1cccs1 (centres undefined) ?
PostGolgi ctrl: 6; BB579 growth dn: -49; PostGolgi yeast: -8; Yeast lifespan up: 35*

How did CCCc1ccc(OCc2ccc(C(=O)N3CCN(c4ccccn4)CC3)o2)c(OC)c1 do in these assays?
PostGolgi ctrl: 71*; BB579 growth dn: -82; PostGolgi yeast: 7; Yeast lifespan up: -3

How did CC1(C)CC2CC(C)(CN2C(=O)COC(=O)c2n[nH]c(=O)c3ccccc23)C1 (centres undefined) do in these assays?
PostGolgi ctrl: 13; BB579 growth dn: -7; PostGolgi yeast: 2; Yeast lifespan up: 3

Results for O=C(NCc1ccc2c(c1)OCO2)c1ccc(CS(=O)(=O)c2cccc(C(F)(F)F)c2)o1 ?
PostGolgi ctrl: 27; BB579 growth dn: -47; PostGolgi yeast: 96*; Yeast lifespan up: 8

Results for O=C(Nc1cccnc1)c1ccc2c(c1)C(=O)N(Cc1cccnc1)C2=O ?
PostGolgi ctrl: 30*; BB579 growth dn: -10; PostGolgi yeast: 28; Yeast lifespan up: 0

Results for Cc1cc(C)n(-c2ccc(C(=O)C(C#N)c3nc4ccccc4n3C)cc2)n1 (centres undefined) ?
PostGolgi ctrl: 33*; BB579 growth dn: -53; PostGolgi yeast: 13; Yeast lifespan up: -18

How did CCOC(=O)c1cn(-c2ccccc2)nc1-c1cccnc1 do in these assays?
PostGolgi ctrl: 9; BB579 growth dn: -34; PostGolgi yeast: 3; Yeast lifespan up: -11

Results for N#CCCN(C(=O)Nc1ccc(Cl)c(Cl)c1)c1ccccc1 ?
BB579 growth dn: -12; Yeast lifespan up: -6

Results for CC(=O)c1c(C)[nH]c(C(=O)COc2ccc(C#N)cc2)c1C ?
PostGolgi ctrl: 32*; BB579 growth dn: -49; PostGolgi yeast: 3; Yeast lifespan up: -19

Results for Cc1[nH]n(-c2ccccc2)c(=O)c1/C=N/c1ccccn1 ?
PostGolgi ctrl: -3; BB579 growth dn: -10; PostGolgi yeast: 1; Yeast lifespan up: -23

How did CCN1CCN(C(=O)Nc2cccc(C(F)(F)F)c2)CC1 do in these assays?
PostGolgi ctrl: 31*; BB579 growth dn: -38; PostGolgi yeast: 5; Yeast lifespan up: -19

How did CC1CCN(C(=O)CSCC(=O)Nc2nc(-c3cccs3)cs2)CC1 do in these assays?
PostGolgi ctrl: 65*; BB579 growth dn: -34; PostGolgi yeast: -1; Yeast lifespan up: -3

What do the screens show for `CCCn1c(=O)c2ccccc2n2c(SCc3c(C(=O)OCC)oc4ccccc34)nnc12`?
PostGolgi ctrl: 51*; BB579 growth dn: -41; PostGolgi yeast: 22; Yeast lifespan up: 0

What do the screens show for `C/C(=N/NS(=O)(=O)c1ccc(Br)cc1)c1ccc(NC(=O)c2ccc(C)o2)cc1`?
PostGolgi ctrl: 41*; BB579 growth dn: -46; PostGolgi yeast: 3; Yeast lifespan up: -14

What do the screens show for `CCOC(CNc1c([N+](=O)[O-])c(=O)n(C)c(=O)n1C)OCC`?
BB579 growth dn: -14; Yeast lifespan up: 3

How did C/C(=N\NC(=O)c1ccc(Cn2cc(Br)cn2)o1)c1cccc(NC(=O)C(C)(C)C)c1 do in these assays?
BB579 growth dn: -23; Yeast lifespan up: -3

What do the screens show for `CCOc1ccc(-n2c(N)c(C(=O)NCc3cccnc3)sc2=S)cc1`?
PostGolgi ctrl: 32*; BB579 growth dn: -52; PostGolgi yeast: -7; Yeast lifespan up: -17

How did CC(C)CCOc1ccc(Cl)cc1CN1CCOCC1 do in these assays?
PostGolgi ctrl: 37*; BB579 growth dn: -26; PostGolgi yeast: 32*; Yeast lifespan up: -23

How did CC1=NN(c2ccc(C(F)(F)F)cn2)C(=O)C1 do in these assays?
BB579 growth dn: -23; Yeast lifespan up: 58*

How did Cc1cc(C)c2[nH]c(=O)c(C(c3nnnn3Cc3ccc4c(c3)OCO4)N3CCC(C)CC3)cc2c1 (centres undefined) do in these assays?
PostGolgi ctrl: 33*; BB579 growth dn: -22; PostGolgi yeast: 0; Yeast lifespan up: -5
